What was measured:
Cytochrome P450 1A2 = molecular target: T1, Cytochrome P450 1A2 (Homo sapiens, UniProt P05177); test: Activity of human CYP1A2 expressed in microsomes isolated from baculovirus infected insect cell assessed as enzyme-mediated compound formation treated with [14C]-rivoglitazone at 20 uM after 2 hrs by radio-HPLC/LC-MS/MS analysis in presence of NADPH-generating system and NADPH-generating system/SAM; format: ADME
T1 sequence (P05177 whole entry): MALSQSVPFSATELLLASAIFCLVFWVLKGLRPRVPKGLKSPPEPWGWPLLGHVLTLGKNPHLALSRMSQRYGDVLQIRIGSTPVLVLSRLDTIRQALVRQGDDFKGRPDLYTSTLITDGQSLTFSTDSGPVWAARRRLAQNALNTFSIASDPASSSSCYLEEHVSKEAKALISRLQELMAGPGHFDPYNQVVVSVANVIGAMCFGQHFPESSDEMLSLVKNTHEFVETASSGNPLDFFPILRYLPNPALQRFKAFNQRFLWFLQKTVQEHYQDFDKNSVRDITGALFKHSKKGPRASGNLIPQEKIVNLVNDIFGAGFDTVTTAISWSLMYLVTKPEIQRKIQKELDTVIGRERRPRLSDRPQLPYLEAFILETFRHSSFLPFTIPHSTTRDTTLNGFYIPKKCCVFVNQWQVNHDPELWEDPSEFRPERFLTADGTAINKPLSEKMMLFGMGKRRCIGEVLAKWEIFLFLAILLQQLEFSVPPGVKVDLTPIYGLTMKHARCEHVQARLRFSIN
Method in brief: (§1)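 Baculovirus/insect-cell microsomes expressing single human CYPs, 1 mg/ml protein, with 50 mM potassium phosphate (pH 7.4) or 100 mM Tris-HCl (pH 7.5). NADPH-generating system: 2 mM NADP⁺, 20 mM glucose 6-phosphate, 2 units/ml G6PDH, 10 mM MgCl₂. [¹⁴C]rivoglitazone at 20 μM, 2 h at 37°C with shaking. Control used insect-cell control supersomes. Stopped with acetonitrile; supernatant concentrated under nitrogen; metabolites analysed by radio-HPLC, LC-MS and LC-MS/MS.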

[1] = Drug level in cynomolgus monkey liver microsomes treated with [14C]-rivoglitazone at 20 uM after 2 hrs by radio-HPLC/LC-MS/MS analysis in presence of NADPH-generating system and NADPH-generating system/SAM; format: ADME, Macaca fascicularis
Method in brief: (§2)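 Pooled male liver microsomes (1 mg/ml protein; rat from 94 Sprague-Dawley, monkey from 8 cynomolgus, human from 23 donors) were incubated with [¹⁴C]rivoglitazone (20 μM). Buffer: 10 mM potassium phosphate (pH 7.4). Cofactors: NADPH-generating system (2 mM NADP⁺, 20 mM G6P, 2 U/ml G6PDH, 10 mM MgCl₂), with or without 2 mM SAM. Incubation 2 h at 37°C with shaking; controls lacked NADPH system and SAM alone. Acetonitrile stop, radio-HPLC plus LC-MS.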

Hepatocyte [2] = test: Drug level in rat hepatocytes treated with [14C]-rivoglitazone at 30 uM after 3 hrs by radio-HPLC/LC-MS/MS analysis in presence of NADPH-generating system and NADPH-generating system/SAM; format: ADME, cell-based
Hepatocyte [3] = test: Drug level in human hepatocytes treated with [14C]-rivoglitazone at 30 uM after 3 hrs by radio-HPLC/LC-MS/MS analysis in presence of NADPH-generating system and NADPH-generating system/SAM; format: ADME, cell-based
Liver microsome [4] = test: Drug level in Sprague-Dawley rat liver microsomes treated with [14C]-rivoglitazone at 20 uM after 2 hrs by radio-HPLC/LC-MS/MS analysis in presence of NADPH-generating system and NADPH-generating system/SAM; format: ADME; method in brief: as §2
Liver microsome [5] = test: Drug level in human liver microsomes treated with [14C]-rivoglitazone at 20 uM after 2 hrs by radio-HPLC/LC-MS/MS analysis in presence of NADPH-generating system and NADPH-generating system/SAM; format: ADME; method in brief: as §2
Cytochrome P450 2C19 = Cytochrome P450 2C19 (Homo sapiens, UniProt P33261); test: Activity of human CYP2C19 expressed in microsomes isolated from baculovirus infected insect cell assessed as enzyme-mediated compound formation treated with [14C]-rivoglitazone at 20 uM after 2 hrs by radio-HPLC/LC-MS/MS analysis in presence of NADPH-generating system and NADPH-generating system/SAM; format: ADME; method in brief: as §1
Cytochrome P450 3A4 = Cytochrome P450 3A4 (Homo sapiens, UniProt P08684); test: Activity of human CYP3A4 expressed in microsomes isolated from baculovirus infected insect cell assessed as enzyme-mediated compound formation treated with [14C]-rivoglitazone at 20 uM after 2 hrs by radio-HPLC/LC-MS/MS analysis in presence of NADPH-generating system and NADPH-generating system/SAM; format: ADME
[6] = tested on: Hepatocyte (Macaca fascicularis); test: Drug level in monkey hepatocytes treated with [14C]-rivoglitazone at 30 uM after 3 hrs by radio-HPLC/LC-MS/MS analysis in presence of NADPH-generating system and NADPH-generating system/SAM; conditions: cynomolgus monkey
Cytochrome P450 3A5 = Cytochrome P450 3A5 (Homo sapiens, UniProt P20815); test: Activity of human CYP3A5 expressed in microsomes isolated from baculovirus infected insect cell assessed as enzyme-mediated compound formation treated with [14C]-rivoglitazone at 20 uM after 2 hrs by radio-HPLC/LC-MS/MS analysis in presence of NADPH-generating system and NADPH-generating system/SAM; format: ADME
Method in brief: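 cDNA-expressed human CYP3A5 in baculovirus-insect-cell microsomes (1 mg/ml protein) was incubated with [¹⁴C]rivoglitazone (20 μM) in 50 mM potassium phosphate (pH 7.4) or 100 mM Tris-HCl (pH 7.5). NADPH-generating system: 2 mM NADP⁺, 20 mM glucose 6-phosphate, 2 units/ml G6PDH, 10 mM MgCl₂. Incubation ran 2 h at 37°C with shaking; insect-cell control supersomes served as control. Acetonitrile stop, supernatant concentrated, then radio-HPLC, LC-MS and LC-MS/MS.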

Cytochrome P450 2D6 = Cytochrome P450 2D6 (Homo sapiens, UniProt P10635); test: Activity of human CYP2D6 expressed in microsomes isolated from baculovirus infected insect cell assessed as enzyme-mediated compound formation treated with [14C]-rivoglitazone at 20 uM after 2 hrs by radio-HPLC/LC-MS/MS analysis in presence of NADPH-generating system and NADPH-generating system/SAM; format: ADME
Cytochrome P450 2C9 = Cytochrome P450 2C9 (Homo sapiens, UniProt P11712); test: Activity of human CYP2C9 expressed in microsomes isolated from baculovirus infected insect cell assessed as enzyme-mediated compound formation treated with [14C]-rivoglitazone at 20 uM after 2 hrs by radio-HPLC/LC-MS/MS analysis in presence of NADPH-generating system and NADPH-generating system/SAM; format: ADME
[7] = Retention time of the compound by LC-MS/MS analysis; format: physicochemical
Method in brief: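 LC-MS/MS used a YMC-Pack ODS-A column (1.5 × 150 mm, 5 μm) at 30°C, 0.1 ml/min. Mobile phase was water and acetonitrile, each with 0.01% TFA. Gradient: 12→60% B over 30 min, →90% B over 5 min, hold 5 min. Detection was UV 220 nm with positive ESI Q-TOF (capillary 3300 V, cone 45 V), collision energy 20 eV and xenon as collision gas.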

Cytochrome P450 2C8 = molecular target: T2, Cytochrome P450 2C8 (Homo sapiens, UniProt P10632); test: Activity of human CYP2C8 expressed in microsomes isolated from baculovirus infected insect cell assessed as enzyme-mediated compound formation treated with [14C]-rivoglitazone at 20 uM after 2 hrs by radio-HPLC/LC-MS/MS analysis in presence of NADPH-generating system and NADPH-generating system/SAM; format: ADME; method in brief: as §1
T2 sequence (P10632 whole entry): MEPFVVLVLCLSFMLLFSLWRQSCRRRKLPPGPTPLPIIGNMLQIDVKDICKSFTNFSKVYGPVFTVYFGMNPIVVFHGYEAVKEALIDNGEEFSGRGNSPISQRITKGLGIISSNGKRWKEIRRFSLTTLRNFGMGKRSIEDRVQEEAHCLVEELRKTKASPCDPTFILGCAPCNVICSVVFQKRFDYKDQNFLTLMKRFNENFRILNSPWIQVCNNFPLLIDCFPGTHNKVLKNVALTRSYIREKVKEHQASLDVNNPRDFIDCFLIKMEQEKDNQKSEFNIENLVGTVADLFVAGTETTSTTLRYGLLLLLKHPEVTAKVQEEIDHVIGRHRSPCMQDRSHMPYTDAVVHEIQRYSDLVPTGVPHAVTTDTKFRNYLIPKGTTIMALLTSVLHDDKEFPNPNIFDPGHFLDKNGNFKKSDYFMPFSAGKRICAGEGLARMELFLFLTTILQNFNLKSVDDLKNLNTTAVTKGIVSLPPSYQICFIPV

Hepatocyte [8] = test: Drug level in human hepatocytes treated with [14C]-rivoglitazone at 30 uM after 3 hrs by radio-HPLC/LC-MS/MS analysis in presence of NADPH-generating system/SAM; format: ADME, cell-based
Liver microsome [9] = test: Drug level in Sprague-Dawley rat liver microsomes treated with [14C]-rivoglitazone at 20 uM after 2 hrs by radio-HPLC/LC-MS/MS analysis in presence of NADPH-generating system/SAM; format: ADME; method in brief: as §2
Hepatocyte [10] = test: Drug level in rat hepatocytes treated with [14C]-rivoglitazone at 30 uM after 3 hrs by radio-HPLC/LC-MS/MS analysis in presence of NADPH-generating system/SAM; format: ADME, cell-based
[11] = Drug level in cynomolgus monkey liver microsomes treated with [14C]-rivoglitazone at 20 uM after 2 hrs by radio-HPLC/LC-MS/MS analysis in presence of NADPH-generating system/SAM; format: ADME, Macaca fascicularis; method in brief: as §2
Liver microsome [12] = test: Drug level in human liver microsomes treated with [14C]-rivoglitazone at 20 uM after 2 hrs by radio-HPLC/LC-MS/MS analysis in presence of NADPH-generating system/SAM; format: ADME; method in brief: as §2
Hepatocyte [13] = test: Drug level in human hepatocytes treated with [14C]-rivoglitazone at 30 uM after 3 hrs by radio-HPLC/LC-MS/MS analysis; format: ADME, cell-based
Method in brief: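 Freshly isolated hepatocytes were suspended in HBSS at 2×10^6 viable cells/ml; trypan-blue viability was rat 88%, monkey 91 and 94%, human 66, 73 and 81%. Donors were rat (7 weeks, 170 g) and two male cynomolgus monkeys. Cells were incubated with [¹⁴C]rivoglitazone (30 μM) for 3 h at 37°C under 95% O₂/5% CO₂. Acetonitrile stop, sonication, samples pooled per species, supernatant analysed by radio-HPLC and LC-MS.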

Sequence of Cytochrome P450 2C19 (P33261 whole entry): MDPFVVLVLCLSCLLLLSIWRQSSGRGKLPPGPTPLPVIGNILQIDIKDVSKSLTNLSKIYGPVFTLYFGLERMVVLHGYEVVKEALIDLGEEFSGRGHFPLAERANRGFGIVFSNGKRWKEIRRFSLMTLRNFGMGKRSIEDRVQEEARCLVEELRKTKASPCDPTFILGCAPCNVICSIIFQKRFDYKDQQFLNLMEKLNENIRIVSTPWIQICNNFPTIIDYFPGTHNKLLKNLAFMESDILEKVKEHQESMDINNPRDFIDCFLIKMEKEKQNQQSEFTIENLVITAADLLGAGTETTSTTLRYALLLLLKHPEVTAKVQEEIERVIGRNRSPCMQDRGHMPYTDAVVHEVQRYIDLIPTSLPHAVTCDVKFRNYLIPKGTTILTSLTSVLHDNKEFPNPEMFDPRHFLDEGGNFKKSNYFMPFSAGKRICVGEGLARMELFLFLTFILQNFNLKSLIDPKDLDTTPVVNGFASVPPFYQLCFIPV
Sequence of Cytochrome P450 3A4 (P08684 whole entry): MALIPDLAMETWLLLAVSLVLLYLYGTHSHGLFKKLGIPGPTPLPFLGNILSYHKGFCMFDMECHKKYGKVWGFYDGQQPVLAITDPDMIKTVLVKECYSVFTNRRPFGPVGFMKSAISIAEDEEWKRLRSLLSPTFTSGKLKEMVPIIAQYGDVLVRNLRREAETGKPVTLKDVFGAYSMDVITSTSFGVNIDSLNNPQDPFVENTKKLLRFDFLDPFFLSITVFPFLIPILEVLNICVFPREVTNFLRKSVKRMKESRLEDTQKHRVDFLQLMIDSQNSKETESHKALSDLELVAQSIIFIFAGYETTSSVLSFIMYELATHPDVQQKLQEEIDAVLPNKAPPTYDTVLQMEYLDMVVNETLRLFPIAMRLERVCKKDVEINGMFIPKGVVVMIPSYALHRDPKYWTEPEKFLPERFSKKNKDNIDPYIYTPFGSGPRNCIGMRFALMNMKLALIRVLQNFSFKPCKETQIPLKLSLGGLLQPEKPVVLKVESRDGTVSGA
Sequence of Cytochrome P450 2D6 (P10635 whole entry): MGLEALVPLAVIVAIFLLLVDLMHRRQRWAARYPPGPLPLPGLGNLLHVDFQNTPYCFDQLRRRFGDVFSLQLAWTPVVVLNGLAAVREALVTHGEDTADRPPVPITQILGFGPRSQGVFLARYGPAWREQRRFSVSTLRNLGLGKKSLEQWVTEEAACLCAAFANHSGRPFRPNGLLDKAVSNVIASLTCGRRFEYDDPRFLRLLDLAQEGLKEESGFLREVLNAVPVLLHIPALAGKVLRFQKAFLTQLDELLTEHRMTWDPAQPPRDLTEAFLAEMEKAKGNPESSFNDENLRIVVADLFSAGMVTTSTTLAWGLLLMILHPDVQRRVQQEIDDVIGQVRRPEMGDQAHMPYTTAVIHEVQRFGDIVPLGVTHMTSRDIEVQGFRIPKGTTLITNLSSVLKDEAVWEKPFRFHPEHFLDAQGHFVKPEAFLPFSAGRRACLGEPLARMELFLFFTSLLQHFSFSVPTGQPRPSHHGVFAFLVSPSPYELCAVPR
Sequence of Cytochrome P450 3A5 (P20815 whole entry): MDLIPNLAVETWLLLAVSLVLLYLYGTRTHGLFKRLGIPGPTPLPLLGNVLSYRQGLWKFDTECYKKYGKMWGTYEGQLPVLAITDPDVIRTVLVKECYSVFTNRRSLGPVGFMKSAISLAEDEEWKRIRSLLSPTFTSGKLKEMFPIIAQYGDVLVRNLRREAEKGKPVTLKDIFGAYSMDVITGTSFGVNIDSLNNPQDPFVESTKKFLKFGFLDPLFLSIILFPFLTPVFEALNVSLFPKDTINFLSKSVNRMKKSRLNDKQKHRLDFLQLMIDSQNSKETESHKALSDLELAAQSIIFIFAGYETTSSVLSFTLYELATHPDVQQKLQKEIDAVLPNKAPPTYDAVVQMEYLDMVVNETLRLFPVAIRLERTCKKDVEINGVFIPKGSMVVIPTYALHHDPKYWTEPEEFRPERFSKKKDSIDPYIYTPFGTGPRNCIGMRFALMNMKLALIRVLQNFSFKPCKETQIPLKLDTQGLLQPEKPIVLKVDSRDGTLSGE
Sequence of Cytochrome P450 2C9 (P11712 whole entry): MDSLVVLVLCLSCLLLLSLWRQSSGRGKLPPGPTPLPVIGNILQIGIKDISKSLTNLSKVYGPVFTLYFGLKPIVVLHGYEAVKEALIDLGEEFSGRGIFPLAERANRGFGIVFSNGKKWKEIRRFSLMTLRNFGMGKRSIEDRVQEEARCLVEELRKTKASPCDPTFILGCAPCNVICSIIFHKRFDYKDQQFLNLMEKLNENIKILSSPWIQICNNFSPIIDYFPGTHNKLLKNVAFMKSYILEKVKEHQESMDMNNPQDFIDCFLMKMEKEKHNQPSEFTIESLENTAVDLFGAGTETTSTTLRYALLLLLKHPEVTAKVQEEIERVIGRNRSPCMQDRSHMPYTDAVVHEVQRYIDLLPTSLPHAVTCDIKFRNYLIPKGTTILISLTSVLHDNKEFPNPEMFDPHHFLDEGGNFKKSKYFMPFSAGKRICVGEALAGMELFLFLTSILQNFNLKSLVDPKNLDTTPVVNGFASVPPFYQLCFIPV

With `Cn1c(COc2ccc(CC3SC(=O)NC3=O)cc2)nc2ccc(O)cc21` (centres undefined) the Drug metabolism (Cytochrome P450 1A2) was “metabolite_detected”, the Drug metabolism [1] was “metabolite_detected” and the Drug metabolism (Hepatocyte [2]) was “metabolite_detected”. For the same molecule, the Drug metabolism (Hepatocyte [3]) was “metabolite_detected”, the Drug metabolism (Liver microsome [4]) was “metabolite_detected” and the Drug metabolism (Liver microsome [5]) was “metabolite_detected”. For the same molecule, the Drug metabolism (Cytochrome P450 2C19) was “metabolite_detected”, the Drug metabolism (Cytochrome P450 3A4) was “metabolite_detected” and the Drug metabolism [6] was “metabolite_detected”. For the same molecule, the Drug metabolism (Cytochrome P450 3A5) was “metabolite_detected”, the Drug metabolism (Cytochrome P450 2D6) was “metabolite_detected” and the Drug metabolism (Cytochrome P450 2C9) was “metabolite_detected”. The Retention_time [7] was 19.2 min and the Drug metabolism (Cytochrome P450 2C8) was “metabolite_detected”.
With `COc1ccc2nc(COc3ccc(CC(C(N)=O)S(C)(=O)=O)cc3)n(C)c2c1` (centres undefined) the Drug metabolism (Hepatocyte [8]) was “metabolite_detected”, the Drug metabolism (Liver microsome [9]) was “metabolite_detected” and the Drug metabolism (Hepatocyte [10]) was “metabolite_detected”. The Drug metabolism [11] was “metabolite_detected”, the Retention_time [7] was 18.1 min and the Drug metabolism (Liver microsome [12]) was “metabolite_detected”.
For `COc1ccc2nc(COc3ccc(CC(O)C(N)=O)cc3)n(C)c2c1` (centres undefined), the Drug metabolism (Cytochrome P450 1A2) was “metabolite_detected”, the Drug metabolism [1] was “metabolite_detected” and the Drug metabolism (Liver microsome [4]) was “metabolite_detected”. The Drug metabolism (Liver microsome [5]) was “metabolite_detected”, the Drug metabolism (Cytochrome P450 2C19) was “metabolite_detected” and the Drug metabolism (Cytochrome P450 3A4) was “metabolite_detected”. For the same molecule, the Drug metabolism (Cytochrome P450 3A5) was “metabolite_detected”, the Drug metabolism (Cytochrome P450 2D6) was “metabolite_detected” and the Drug metabolism (Cytochrome P450 2C9) was “metabolite_detected”. The Retention_time [7] was 16.3 min and the Drug metabolism (Cytochrome P450 2C8) was “metabolite_detected”.
With `COc1ccc2nc(COc3ccc(CC(S)C(N)=O)cc3)n(C)c2c1` (centres undefined) the Drug metabolism (Cytochrome P450 1A2) was “metabolite_detected”, the Drug metabolism [1] was “metabolite_detected” and the Drug metabolism (Liver microsome [4]) was “metabolite_detected”. The Drug metabolism (Liver microsome [5]) was “metabolite_detected”, the Drug metabolism (Cytochrome P450 2C19) was “metabolite_detected” and the Drug metabolism (Cytochrome P450 3A4) was “metabolite_detected”. The Drug metabolism (Cytochrome P450 3A5) was “metabolite_detected”, the Drug metabolism (Cytochrome P450 2D6) was “metabolite_detected” and the Drug metabolism (Cytochrome P450 2C9) was “metabolite_detected”. The Retention_time [7] was 20.2 min and the Drug metabolism (Cytochrome P450 2C8) was “metabolite_detected”.
In the case of `COc1ccc2nc(COc3ccc(CC4(O)SC(=O)NC4=O)cc3)n(C)c2c1` (centres undefined), the Drug metabolism (Cytochrome P450 1A2) is reported as “metabolite_detected”, the Drug metabolism [1] is reported as “metabolite_detected” and the Drug metabolism (Hepatocyte [2]) is reported as “metabolite_detected”. The Drug metabolism (Hepatocyte [3]) was “metabolite_detected”, the Drug metabolism (Liver microsome [4]) was “metabolite_detected” and the Drug metabolism (Liver microsome [5]) was “metabolite_detected”. For the same molecule, the Drug metabolism (Cytochrome P450 2C19) was “metabolite_detected”, the Drug metabolism (Cytochrome P450 3A4) was “metabolite_detected” and the Drug metabolism [6] was “metabolite_detected”. The Drug metabolism (Cytochrome P450 3A5) was “metabolite_detected”, the Drug metabolism (Cytochrome P450 2D6) was “metabolite_detected” and the Drug metabolism (Cytochrome P450 2C9) was “metabolite_detected”. For the same molecule, the Retention_time [7] was 21.5 min and the Drug metabolism (Cytochrome P450 2C8) was “metabolite_detected”.
For `COc1ccc2nc(COc3ccc(CC(SSCC(N)C(=O)O)C(=O)O)cc3)n(C)c2c1` (centres undefined), the Drug metabolism (Hepatocyte [13]) was “metabolite_detected” and the Retention_time [7] was 17.1 min.
In the case of `COc1ccc2nc(COc3ccc(CC(C(N)=O)[S+](C)[O-])cc3)n(C)c2c1` (centres undefined), the Drug metabolism (Hepatocyte [8]) is reported as “metabolite_detected”, the Drug metabolism (Liver microsome [9]) is reported as “metabolite_detected” and the Drug metabolism (Hepatocyte [10]) is reported as “metabolite_detected”. For the same molecule, the Drug metabolism [11] was “metabolite_detected”, the Retention_time [7] was 16.1 min and the Drug metabolism (Liver microsome [12]) was “metabolite_detected”.

— ChEMBL document CHEMBL3526048, “In vitro metabolism of rivoglitazone, a novel peroxisome proliferator-activated receptor γ agonist, in rat, monkey, and human liver microsomes and freshly isolated hepatocytes” (Drug Metab Dispos, 2011)
